# Assay outcomes from PubChem.
# In the library only some 1.4% were active in any assay of this set; here they are far more common.
# CDK5 inh: inhibitors of human CDK5/p35 kinase, primary screen, biochemical, single concentration. Cyclin-dependent kinase 5 (Homo sapiens) + Cyclin-dependent kinase 5 activator 1 (Homo …. Recombinant CDK5/p35, ADP-Glo luminescence, 60 min. inhibition, % at 10 µM. 330,000 tested, 0.01% active;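 active = highest replicate inhibition of at least 50% and at least 75% of replicates reaching 50%; inconclusive = only one of the two criteria met; inactive = both criteria failed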;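 note: plate controls were DMSO neutral control for no effect and GW8510 at 10 µM for full effect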
# Target sequence (Q00535 whole entry, looked up): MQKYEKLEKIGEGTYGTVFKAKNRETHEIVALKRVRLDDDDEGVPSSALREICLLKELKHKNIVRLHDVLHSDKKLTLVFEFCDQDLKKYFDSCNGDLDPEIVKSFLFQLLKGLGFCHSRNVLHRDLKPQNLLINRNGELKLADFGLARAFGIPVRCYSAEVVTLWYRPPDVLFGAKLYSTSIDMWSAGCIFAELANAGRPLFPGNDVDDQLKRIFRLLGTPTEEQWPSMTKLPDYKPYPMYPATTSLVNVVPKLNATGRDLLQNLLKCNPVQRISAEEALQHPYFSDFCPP
# Target sequence (Q15078 whole entry, looked up): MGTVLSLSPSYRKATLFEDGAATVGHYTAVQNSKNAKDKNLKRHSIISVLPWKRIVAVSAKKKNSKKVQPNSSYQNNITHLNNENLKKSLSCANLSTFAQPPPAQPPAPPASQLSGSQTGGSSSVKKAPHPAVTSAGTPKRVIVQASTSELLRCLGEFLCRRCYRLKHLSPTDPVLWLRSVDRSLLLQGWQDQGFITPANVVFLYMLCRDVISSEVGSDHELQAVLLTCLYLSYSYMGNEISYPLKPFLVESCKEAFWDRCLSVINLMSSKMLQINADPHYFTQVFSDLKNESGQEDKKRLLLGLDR
# Vif imaging: HIV Vif self-association inhibitors, primary screen, imaging, HEK293T, single point; inhibition, % at 7.49 µM; 340,000 tested, 0.35% active; HEK293T cells, Vif self-association by quenched fluorescence, 24 h; AID 602346, 2012; in the data active = inhibition above about 50%, passing the limit was not always enough; inconclusive = no clear call, values can overlap the other calls; inactive = below about 31%
# PvdQ acylase: P. aeruginosa PvdQ acylase inhibitors, primary screen, biochemical, fluorescence, plate reader and imaging, single point | inhibition, % at 10 µM | AID 488965, 2010 | PvdQ acylase [Pseudomonas aeruginosa LESB58] | purified PvdQ acylase | 340,000 tested, 0.063% active; in the data active = inhibition above about 30%, passing the limit was not always enough; inconclusive = no clear call, values can overlap the other calls;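 note: 0% = vehicle neutral wells and 100% = reference inhibitor wells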
# CAL PDZ FP-1: untagged CAL PDZ binding inhibitors, primary screen, biochemical, fluorescence polarization, HTS | inhibition, % at 24.9 µM | purified CAL PDZ, TMR-peptide fluorescence polarization, 1 h | Golgi-associated PDZ and coiled-coil motif-containing protein (Homo sapiens), Q9HD26 | AID 602252, 2012 | 300,000 tested, 0.92% active;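 active = mean inhibition of at least 30% with at least half of replicates also reaching 30%; inconclusive = no clear call, values can overlap the other calls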;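 note: 0% = DMSO neutral control and 100% = excess unlabeled competitor peptide PRC23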
# CAL PDZ FP-2: CAL PDZ peptide-binding inhibitors, primary screen, biochemical, fluorescence polarization, Cer-tagged CAL PDZ, HTS | Golgi-associated PDZ and coiled-coil motif-containing protein (Homo sapiens), Q9HD26 | purified CAL PDZ, TMR-peptide fluorescence polarization, 1 h | inhibition, % at 20 µM | 330,000 tested, 0.02% active;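 active = highest replicate inhibition of at least 40%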;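 note: plate controls were DMSO neutral control wells for no effect and unlabeled competitor peptide control wells for full effect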
#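 Test system: tagged CAL PDZ domain / Buffer or medium: sodium phosphate/NaCl buffer pH 7.4 with TCEP, IgG, Thesit / Reagent: TMR-labelled reporter peptide T*-PRC34 bound in PDZ groove / Compound dosing: single point, 20 µM / Schedule: 1 h incubation at room temperature before polarization reading / Technique: fluorescence polarization (mP) / Benchmarks: unlabelled peptide, DMSO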
# N-glyco inh: increase of ERlucT glycosylation luciferase signal, primary screen, N-linked glycosylation inhibitor project, D54 ERlucT cells, luminescence, set 2 | 360,000 tested, 0.23% active | D54 ERlucT glycosylation luciferase reporter, 24 h; percent of 100 nM tunicamycin response | reporter increase, % at 12.5 µM;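 active = mean luciferase reporter signal, scaled so untreated is 0 and the glycosylation-blocking control 100, at or above a set limit in every replicate; inconclusive = mean reaches the limit but not every replicate does; inactive = mean below the limit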;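 note: luciferase carries N-glycosylation sites so blocking glycosylation raises the light; 0% = median of neutral control wells and 100% = median of 100 nM tunicamycin wells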
# * marks the source's active call; other numbers are inactive results; ? = inconclusive; · = no result given; + = active, no number; ! = not active in a repeat.
SMILES,CDK5 inh,Vif imaging,PvdQ acylase,CAL PDZ FP-1,CAL PDZ FP-2,N-glyco inh
Cc1cc(C)c2c(N)c3cccc(C)c3nc2n1,-1,·,-12,-6,-1,104*
CCCc1nc2c(C)cc(Br)cn2c1Cc1ccc(C)cc1,·,·,·,·,·,-2
Cn1nc(C(F)(F)F)c(/C=N/OC(=O)c2ccccc2)c1SCc1ccccc1Cl,-2,-1,-10,-4,-1,55*
O=C(CCn1c(=S)[nH]c2ccccc2c1=O)Nc1cccc(Cl)c1,1,-7,-10,2,-1,11
O=C(COC(=O)c1cccc(-n2cnnn2)c1)Nc1c(Cl)cccc1C(F)(F)F,0,2,-21,62*,-2,3
CCCc1nnc(NC(=O)CS(=O)(=O)c2ccc(C)cc2)s1,1,-3,-9,-3,-2,1
O=C(NCCc1c[nH]c2ccccc12)c1cccc(S(=O)(=O)Nc2ccccc2Cl)c1,2,2,-9,-6,-1,0
CC(=O)c1cccc(NC(=O)/C=C/c2ccc([N+](=O)[O-])s2)c1,0,21,-1,-4,-2,-14
C=Cc1cnc([N+](=O)[O-])n1C,·,-1,·,·,·,-4
O=C(Nc1cccc(Cl)c1)N1CCN(C/C=C/c2ccccc2)CC1,0,-3,-9,48*,-2,1
C[C@]12CCC(=O)C[C@@H]1CC[C@@H]1[C@@H]2CC[C@]2(C)[C@@H](C(=O)COC(=O)CCC(=O)O)CC[C@@H]12,0,5,-14,167*!,-1,-1
COc1cccc(-c2sc3ccc(OC)cc3c2-c2ccc(OCCN3CCOCC3)cc2)c1,2,4,-13,1,0,-1
O=[N+]([O-])c1nn(-c2ccc(Cl)cc2)n(O)c1=NCc1ccccc1,2,1,41*,5,0,0
O=[N+]([O-])c1ccc(-c2cccnc2)cc1,-2,3,49*,-1,-1,2
Cc1ccc(S(=O)(=O)N2CCC(=O)N(C(COCc3cccc(C(F)(F)F)c3)C(C)C)CC2)cc1 (stereo unspecified),-2,1,-3,0,-1,-6
N#CCC(=O)Nc1ccc(C(=O)OCC(=O)NCc2ccc3c(c2)OCO3)cc1,0,-2,-19,-1,-1,2
Cc1ccccc1Nc1c(-c2ccccn2)nc2ccccn12,-3,-4,-5,82*,0,8
Cc1cc(OCC(=O)Nc2nnc(C3CC3)s2)ccc1C(C)C,0,0,-16,45*,0,1
COc1ccc(S(=O)(=O)N2CCCCC2)cc1NC(=O)C1CC1,0,·,-16,32*,-1,3
Cn1c(N)c(C(=O)CSc2nn(-c3ccc(F)cc3)c(=S)s2)c(=O)n(C)c1=O,1,-4,-3,-5,-1,-4
CCOc1ccccc1N(CC(=O)NCC1CCCO1)C(=O)CCC(=O)Nc1nccs1 (stereo unspecified),1,61*,-16,-8,-2,1
Cc1csc(SCCn2c(N3CCN(c4ccccc4)CC3)nc3c2c(=O)[nH]c(=O)n3C)n1,0,57*,-24,-3,-1,2
O=C(CN1CCN(C(=O)C2CCCO2)CC1)Nc1ccc(Cl)cc1 (stereo unspecified),1,-5,-12,33*,-1,0
CC1(C)Cc2c(sc3c2c(=N)n(Cc2ccco2)c(=O)n3Cc2ccc(F)cc2)CO1,-2,6,-6,-4,-2,1
O=[N+]([O-])c1ccc(COc2cccnc2)cc1,1,-1,-3,-1,-1,0
SMILES,CDK5 inh,Vif imaging,PvdQ acylase,CAL PDZ FP-1,CAL PDZ FP-2,N-glyco inh
CC(=O)c1c(C)[nH]c(C(=O)COC(=O)c2c(-c3ccccc3)noc2C)c1C,0,1,-10,64*,0,1
CCCCN(C=O)c1c(CC)nc2c(OCCOc3ccccc3)cccn12,·,58*,·,·,·,-2
Nc1c(C(=O)Nc2nc3ccccc3s2)sc2nc(-c3cccs3)ccc12,0,154*,16,-1,-2,13
O=C(O)c1cn[nH]c1-c1cccc([N+](=O)[O-])c1,-1,2,-16,61*,-5,-3
Cc1nc2ccccn2c1-c1ccnc(=S)[nH]1,3,-10,-13,+,-1,1
O=C(NCc1cccc(C(F)(F)F)c1)c1csc([C@@H]2O[C@H](CO)[C@H](O)[C@H](O)[C@H]2O)n1,·,-10,·,·,·,1
CC1(NC(=O)CSc2nnc(-c3c[nH]c4ccccc34)n2C2CC2)CCS(=O)(=O)C1 (stereo unspecified),0,1,-18,·,0,-1
Nn1c(SCC(=O)Nc2ccc(S(N)(=O)=O)cc2)nnc1-c1ccco1,0,·,-11,37*,-1,·
S=C(Nc1ccccc1)N1CCn2c(nc3ccccc32)C1,-2,58*,-12,0,-2,-2
CC(=O)Oc1cc(C(=O)OCC(=O)NC23CC4CC(CC(C4)C2)C3)cc(OC(C)=O)c1OC(C)=O,0,67*,-8,·,0,-5
CCOC(=O)c1cnn(-c2ccccc2)c1NC(=O)c1ccccc1C,0,54*,8,-2,-2,2
O=C(Nc1ncccc1O)c1ccc(S(=O)(=O)Nc2ccccc2)cc1,1,1,-7,-11,-3,129*
CC(C)c1ccc(NC(=O)C2CCCCN2S(=O)(=O)c2ccccc2)cc1 (stereo unspecified),0,-3,3,-2,0,-2
CCOc1ccc(C(=O)/C=C/c2ccc(OC)c(OC)c2)cc1,0,-4,-9,61*,-2,14
CCN(CC)CCOC(=O)c1ccc(N/C=C(/C#N)c2nc(-c3cc4ccccc4oc3=O)cs2)cc1,2,58*,-12,-5,0,-2
Cc1cc2cc(C#N)c(SCC(=O)Nc3nonc3C)nc2cc1C,12,79*,11,-2,-2,4
O=C(NCCc1ccccc1F)c1ccc2c(c1)OCCO2,1,4,-13,47*,-1,-20
O=C(Nc1cnccn1)Nc1ccccc1Cl,3,51*,-13,4,-1,2
